The values below come from article PMC5395206 (Journal of chemical information and modeling, 2016).

Test [1] relates to CB2 F197 replaced with valine. The conditions noted are these: cited from earlier work.
In test [2] the target is CB2 (Homo sapiens, UniProt P34972). The test can be described thus: Radioligand competition binding assay, [3H]CP-55,940 displacement. The following applies: inhibition of [3H]CP-55,940 (3 nM) binding to CB2 membrane protein. The procedure, abridged:
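CB2 membrane protein (5 μg) incubated with [3H]CP-55,940 (3 nM final) and serial dilutions of test compound. Compound was diluted in binding buffer with 10% DMSO and 0.4% methylcellulose. Incubation was 1 h at 30 °C with gentle shaking, then GF/B filtration and scintillation counting. Run in duplicate, reported as mean ± SEM; Ki from nonlinear regression.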
Background: In a radioligand displacement assay an active substance lowers the binding of a labelled ligand.

Test [3] concerns human CB2 receptors. The test can be described thus: LANCE cAMP assay in CB2-transfected CHO cells. The format is cell-based. In short, it runs like this: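 CHO cells stably transfected with wild-type human CB2, seeded at 2000 cells/well in RPMI-1640 with 1% dialyzed FBS, 25 mM HEPES and G-418, cultured overnight. Added cAMP antibody plus RO20-1724 (50 μM final) in DPBS/0.1% BSA, then test compound or forskolin (5 μM final). Incubated 45 min at RT, plus 1 h with detection reagent. TR-FRET read at ex 340/em 665 nm. ≥2 independent experiments in triplicate; EC50 from nonlinear regression.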
A general note: TR-FRET usually uses a lanthanide donor and a delayed reading to cut background.

[4] abbreviates: CHO cells expressing human CB2, forskolin-induced cAMP.

pKi: −log10 of the molar value.

CB2, sequence (P34972 whole entry): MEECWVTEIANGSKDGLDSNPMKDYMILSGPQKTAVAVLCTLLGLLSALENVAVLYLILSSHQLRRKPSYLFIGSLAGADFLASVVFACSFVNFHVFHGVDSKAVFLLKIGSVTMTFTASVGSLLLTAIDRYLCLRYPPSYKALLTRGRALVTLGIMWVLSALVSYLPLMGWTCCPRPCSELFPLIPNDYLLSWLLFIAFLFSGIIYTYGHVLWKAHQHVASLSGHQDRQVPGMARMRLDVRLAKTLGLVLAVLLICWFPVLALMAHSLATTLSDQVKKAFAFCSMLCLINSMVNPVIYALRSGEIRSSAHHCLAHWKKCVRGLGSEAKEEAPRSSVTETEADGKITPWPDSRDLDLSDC

As for `CCCCCCC(C)(C)c1ccc([C@@H]2C[C@H](O)CC[C@H]2CCCO)c(O)c1` [CP55940], in test [1], the “Effect of replacement of F197 with valine on association” value (“Effect of replacement of F197” below) is given as “no effect”.

As to `CCCCC/C=C\C/C=C\C/C=C\C/C=C\CCCC(=O)NCCO` [AEA], the “Effect of replacement of F197” value in test [1] is “no effect”.

Regarding `CCCCCCC(C)(C)c1cc(O)c2c(c1)OC(C)(C)[C@@H]1CC=C(CO)C[C@@H]21` [hU-210], the “Effect of replacement of F197” value in test [1] is reported as “no effect”.

As to `COc1ccc(C(=O)c2nc3ccccc3n2CC(=O)c2ccc(Cl)cc2)cc1` [NSC745454], the pKi (usually the Ki on a negative log10 scale, so that one unit is a factor of ten) in test [2] is 5.81.

In the case of `Cc1ccc(S(=O)(=O)NC(CC(=O)OCc2ccccc2)C(=O)OCc2ccccc2)cc1` (stereo not shown) [NSC296950], the pKi in test [2] is 5.63. In addition, the “Functional activity in LANCE cAMP assay” value in test [3] (setting [4]) was “inverse agonist”.

Regarding `CCN(CC)CCCNc1cccc2ccc(OC)nc12.I` [NSC402300], the pKi in test [2] is 6.40. Further, the “Functional activity in LANCE cAMP assay” value is listed as “inverse agonist” in test [3] (at concentrations above 10 μM) and “neutral antagonist” in test [3] (at concentrations below 10 μM).

Consider `Cc1ccc(OCc2c(COc3ccc(Cl)cc3)sc3ccc(Cl)cc23)cc1` [NSC162677], for which, in test [2], the pKi was 5.81.

`Cc1ccc(S(=O)(=O)N(Cc2ccc(Cl)cc2)S(=O)(=O)c2ccc(C)cc2)cc1` [NSC273936] gave a pKi in test [2] of 6.46.

In test [2], `COC(=O)CCc1c(Cc2ccc[nH]2)[nH]c(C(=O)OCc2ccccc2)c1C` [NSC669611] gave a pKi of 6.03. Further, the “Functional activity in LANCE cAMP assay” value in test [3] (setting [4]) was “behaves similarly to NSC402300”; in test [3] (at concentrations below 10 μM), “neutral antagonist”.

For the compound `Cc1ccc(S(=O)(=O)N(CCc2ccccc2)S(=O)(=O)c2ccc(C)cc2)cc1` [NSC273940], the pKi in test [2] was 6.71.

Regarding `Cc1c(C(=O)c2cccc3ccccc23)c2cccc3c2n1[C@H](CN1CCOCC1)CO3` [WIN55,212-2], in test [1], the “Decrease in binding affinity to CB2 on replacement of F197 with valine” value is reported as 14 fold.

`Cc1ccc(S(=O)(=O)N(CCc2ccc(Cl)cc2)S(=O)(=O)c2ccc(C)cc2)cc1` [NSC273939] showed a pKi in test [2] of 6.72.

Regarding `Cc1ccc(C)c(NC(=O)CCC(=O)C(C#N)c2nc3ccccc3s2)c1` (stereo not shown) [NSC618804], in test [2], the pKi was 6.18.

With `CC1CN(CCOC(=O)Nc2ccc(Cl)cc2)CCN1C(C)(C)C` (stereo not shown) [NSC93299], the pKi in test [2] is 5.65.
